In ChEMBL document CHEMBL1275477, “Discovery and characterization of QPT-1, the progenitor of a new class of bacterial topoisomerase inhibitors” (Antimicrob Agents Chemother, 2008):
Values after ≈ are worked out from the molar mass of the structure shown.

Legend:
Staphylococcus aureus [1] = assay: Antibacterial activity against methicillin-resistant Staphylococcus aureus by broth microdilution method; assay type: functional
How it was run: (§1)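 Broth microdilution MIC following National Committee for Clinical Laboratory Standards methods. Plasmid-borne GyrB in transformed S. aureus strains was overexpressed by adding 100 ng/ml doxycycline.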

Staphylococcus aureus [2] = assay: Antibacterial activity against Staphylococcus aureus UC9218 by broth microdilution method in presence of 50% serum; assay type: functional; how it was run: as §1
Haemophilus influenzae = assay: Antibacterial activity against Haemophilus influenzae UC30063 by broth microdilution method; assay type: functional; how it was run: as §1
Streptococcus pneumoniae [3] = assay: Antibacterial activity against Streptococcus pneumoniae UC15142 by broth microdilution method; assay type: functional; how it was run: as §1
Staphylococcus aureus [4] = assay: Antibacterial activity against methicillin-susceptible Staphylococcus aureus by broth microdilution method; assay type: functional; how it was run: as §1
Staphylococcus aureus [5] = assay: Antibacterial activity against methicillin and ciprofloxacin-resistant Staphylococcus aureus UC12673 by broth microdilution method; assay type: functional; how it was run: as §1
Escherichia coli = assay: Antibacterial activity against Escherichia coli UC6674 by broth microdilution method; assay type: functional; how it was run: as §1
Staphylococcus aureus [6] = assay: Antibacterial activity against ciprofloxacin-resistant Staphylococcus aureus by broth microdilution method; assay type: functional; how it was run: as §1
Moraxella catarrhalis = assay: Antibacterial activity against Moraxella catarrhalis UC3067 by broth microdilution method; assay type: functional; how it was run: as §1
[7] = test system: Staphylococcus epidermidis; assay: Antibacterial activity against methicillin and ciprofloxacin-resistant Staphylococcus epidermidis UC12084 by broth microdilution method; assay type: functional; how it was run: as §1
Klebsiella pneumoniae = assay: Antibacterial activity against Klebsiella pneumoniae UC12081 by broth microdilution method; assay type: functional; how it was run: as §1
Streptococcus pyogenes = assay: Antibacterial activity against Streptococcus pyogenes UC152 by broth microdilution method; assay type: functional; how it was run: as §1
Staphylococcus aureus [8] = assay: Antibacterial activity against Staphylococcus aureus UC9218 by broth microdilution method in presence of 25% serum; assay type: functional; how it was run: as §1
Streptococcus pneumoniae [9] = assay: Antibacterial activity against Streptococcus pneumoniae by broth microdilution method; assay type: functional; how it was run: as §1
Pseudomonas aeruginosa = assay: Antibacterial activity against Pseudomonas aeruginosa UC6676 by broth microdilution method; assay type: functional; how it was run: as §1
Streptococcus pneumoniae [10] = assay: Antibacterial activity against ciprofloxacin-resistant Streptococcus pneumoniae by broth microdilution method; assay type: functional; how it was run: as §1
Staphylococcus aureus [11] = assay: Antibacterial activity against methicillin-susceptible Staphylococcus aureus UC9218 by broth microdilution method; assay type: functional; how it was run: as §1
Enterococcus faecium = assay: Antibacterial activity against Enterococcus faecium UC12712 by broth microdilution method; assay type: functional; how it was run: as §1
Streptococcus pneumoniae [12] = assay: Antibacterial activity against Streptococcus pneumoniae UC9912 by broth microdilution method; assay type: functional; how it was run: as §1
Enterococcus faecalis = assay: Antibacterial activity against Enterococcus faecalis UC9217 by broth microdilution method; assay type: functional; how it was run: as §1
Staphylococcus aureus [13] = assay: Antibacterial activity against methicillin-resistant Staphylococcus aureus UC9213 by broth microdilution method; assay type: functional; how it was run: as §1
Staphylococcus aureus [14] = assay: Antimicrobial activity against Staphylococcus aureus 286607-R1 harboring wild type gyrB by broth microdilution method; assay type: functional; how it was run: as §1
Staphylococcus aureus [15] = assay: Antimicrobial activity against Staphylococcus aureus RN4220 expressing gyrB D437N mutant gene by broth microdilution method; assay type: functional; how it was run: as §1
Staphylococcus aureus [16] = assay: Antimicrobial activity against Staphylococcus aureus 286607-R1 by broth microdilution method; assay type: functional; how it was run: as §1
Staphylococcus aureus [17] = assay: Antibacterial activity against Staphylococcus aureus RN4220 by broth microdilution method; assay type: functional; how it was run: as §1
Staphylococcus aureus [18] = assay: Antibacterial activity against ciprofloxacin-resistant Staphylococcus aureus ATCC 29213 by broth microdilution method; assay type: functional; how it was run: as §1
[19] = Inhibition of Escherichia coli DNA gyrase by gel electrophoresis
Staphylococcus aureus [20] = assay: Antibacterial activity against methicillin-resistant Staphylococcus aureus UC9213 in orally dosed lethal systemic CF-1 mouse infection model; assay type: functional; conditions: UC9213, po
How it was run: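 Lethal systemic infection in female CF-1 mice (20 g), infected intraperitoneally with enough bacteria to kill 90–100% of untreated mice. Thawed cultures were suspended in brain heart infusion broth with 4% (wt/vol) dried brewer's yeast. Drug given orally or subcutaneously at 1 and 5 h postinfection, at five or more dose levels, six mice per level. Survival followed for 1 week; ED50 by probit analysis.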

Staphylococcus aureus [21] = assay: Antimicrobial activity against Staphylococcus aureus MW2 harboring parC R400C mutant gene by broth microdilution method; assay type: functional; how it was run: as §1
Staphylococcus aureus [22] = assay: Antimicrobial activity against Staphylococcus aureus USA200 harboring […] S84L and parC R400C mutant gene by broth microdilution method; assay type: functional; how it was run: as §1
Staphylococcus aureus [23] = assay: Antibacterial activity against quinoline pyrimidine trione-resistant Staphylococcus aureus ATCC 29213 by broth microdilution method; assay type: functional; how it was run: as §1
Staphylococcus aureus [24] = assay: Antimicrobial activity against methicillin-resistant Staphylococcus aureus SUAR 1015-01 harboring gyrA S84L, parC S80F and parE S189R mutant gene by broth microdilution method; assay type: functional; how it was run: as §1
[25] = Inhibition of Escherichia coli DNA topoisomerase 4 by gel electrophoresis

C[C@H]1CN2c3ccc([N+](=O)[O-])cc3CC3(C(=O)NC(=O)NC3=O)[C@@H]2[C@@H](C)O1
MIC (Staphylococcus aureus [1]): > 64 µg/mL | MIC50 (Staphylococcus aureus [1]): > 64 µg/mL | MIC90 (Staphylococcus aureus [1]): > 64 µg/mL | MIC (Staphylococcus aureus [2]): > 128 µg/mL | MIC (Haemophilus influenzae): > 128 µg/mL | MIC (Streptococcus pneumoniae [3]): > 128 µg/mL | MIC (Staphylococcus aureus [4]): > 64 µg/mL | MIC50 (Staphylococcus aureus [4]): > 64 µg/mL | MIC90 (Staphylococcus aureus [4]): > 64 µg/mL | MIC (Staphylococcus aureus [5]): > 64 µg/mL | MIC (Escherichia coli): > 128 µg/mL | MIC (Staphylococcus aureus [6]): 64 µg/mL (≈ 171 µM) | MIC50 (Staphylococcus aureus [6]): 64 µg/mL (≈ 171 µM) | MIC90 (Staphylococcus aureus [6]): > 64 µg/mL | MIC (Moraxella catarrhalis): > 64 µg/mL | MIC [7]: > 64 µg/mL | MIC (Klebsiella pneumoniae): > 64 µg/mL | MIC (Streptococcus pyogenes): > 64 µg/mL | MIC (Staphylococcus aureus [8]): 128 µg/mL | MIC (Streptococcus pneumoniae [9]): > 64 µg/mL | MIC50 (Streptococcus pneumoniae [9]): > 64 µg/mL | MIC90 (Streptococcus pneumoniae [9]): > 64 µg/mL | MIC (Pseudomonas aeruginosa): > 64 µg/mL | MIC (Streptococcus pneumoniae [10]): > 64 µg/mL | MIC50 (Streptococcus pneumoniae [10]): > 64 µg/mL | MIC90 (Streptococcus pneumoniae [10]): > 64 µg/mL | MIC (Staphylococcus aureus [11]): 128 µg/mL (≈ 342 µM) | MIC (Enterococcus faecium): > 64 µg/mL | MIC (Streptococcus pneumoniae [12]): > 128 µg/mL | MIC (Enterococcus faecalis): > 128 µg/mL | MIC (Staphylococcus aureus [13]): > 64 µg/mL

C[C@@H]1CN2c3ccc([N+](=O)[O-])cc3CC3(C(=O)NC(=O)NC3=O)[C@H]2[C@H](C)O1
MIC50 (Staphylococcus aureus [1]): 0.5 µg/mL (≈ 1.34 µM) | MIC90 (Staphylococcus aureus [1]): 0.5 µg/mL (≈ 1.34 µM) | MIC (Staphylococcus aureus [2]): 1 µg/mL | MIC (Haemophilus influenzae): 0.125 µg/mL (≈ 0.334 µM) | MIC (Streptococcus pneumoniae [3]): 2 µg/mL (≈ 5.34 µM) | MIC50 (Staphylococcus aureus [4]): 0.5 µg/mL (≈ 1.34 µM) | MIC90 (Staphylococcus aureus [4]): 0.5 µg/mL (≈ 1.34 µM) | MIC (Staphylococcus aureus [5]): 0.5 µg/mL (≈ 1.34 µM) | MIC (Escherichia coli): 2 µg/mL (≈ 5.34 µM) | MIC50 (Staphylococcus aureus [6]): 0.5 µg/mL (≈ 1.34 µM) | MIC90 (Staphylococcus aureus [6]): 0.5 µg/mL (≈ 1.34 µM) | MIC (Moraxella catarrhalis): 1 µg/mL (≈ 2.67 µM) | MIC [7]: 0.5 µg/mL (≈ 1.34 µM) | MIC (Klebsiella pneumoniae): > 64 µg/mL | MIC (Streptococcus pyogenes): 1 µg/mL (≈ 2.67 µM) | MIC (Staphylococcus aureus [8]): 0.5 µg/mL | MIC50 (Streptococcus pneumoniae [9]): 2 µg/mL (≈ 5.34 µM) | MIC90 (Streptococcus pneumoniae [9]): 4 µg/mL (≈ 10.7 µM) | MIC (Pseudomonas aeruginosa): > 64 µg/mL | MIC50 (Streptococcus pneumoniae [10]): 2 µg/mL (≈ 5.34 µM) | MIC90 (Streptococcus pneumoniae [10]): 4 µg/mL (≈ 10.7 µM) | MIC (Staphylococcus aureus [11]): 0.25 µg/mL (≈ 0.668 µM) | MIC (Enterococcus faecium): 4 µg/mL (≈ 10.7 µM) | MIC (Streptococcus pneumoniae [12]): 2 µg/mL (≈ 5.34 µM) | MIC (Enterococcus faecalis): 2 µg/mL (≈ 5.34 µM) | MIC (Staphylococcus aureus [13]): 0.5 µg/mL (≈ 1.34 µM)

CC1(C)S[C@@H]2[C@H](NC(=O)[C@H](N)c3ccccc3)C(=O)N2[C@H]1C(=O)O [AMPICILLIN]
MIC (Staphylococcus aureus [14]): 2 µg/mL (≈ 5.72 µM) | MIC (Staphylococcus aureus [15]): 2 µg/mL (≈ 5.72 µM) | MIC (Staphylococcus aureus [16]): 4 µg/mL (≈ 11.4 µM) | MIC (Staphylococcus aureus [17]): 2 µg/mL (≈ 5.72 µM)

O=C(N[C@H](CO)[C@H](O)c1ccc([N+](=O)[O-])cc1)C(Cl)Cl [CHLORAMPHENICOL]
MIC (Staphylococcus aureus [14]): 8 µg/mL (≈ 24.8 µM) | MIC (Staphylococcus aureus [15]): 8 µg/mL (≈ 24.8 µM) | MIC (Staphylococcus aureus [16]): 8 µg/mL (≈ 24.8 µM) | MIC (Staphylococcus aureus [17]): 8 µg/mL (≈ 24.8 µM)

O=C(O)c1cn(C2CC2)c2cc(N3CCNCC3)c(F)cc2c1=O [CIPROFLOXACIN]
MIC50 (Staphylococcus aureus [1]): 0.25 µg/mL (≈ 0.754 µM) | MIC90 (Staphylococcus aureus [1]): 32 µg/mL (≈ 96.6 µM) | MIC (Staphylococcus aureus [18]): 8 µg/mL (≈ 24.1 µM) | MIC50 (Staphylococcus aureus [4]): 0.125 µg/mL (≈ 0.377 µM) | MIC90 (Staphylococcus aureus [4]): 0.25 µg/mL (≈ 0.754 µM) | MIC50 (Staphylococcus aureus [6]): 16 µg/mL (≈ 48.3 µM) | MIC90 (Staphylococcus aureus [6]): > 64 µg/mL | IC50 [19]: 100 nM | ED50 (Staphylococcus aureus [20]): 10 mg/kg | MIC (Staphylococcus aureus [14]): 0.25 µg/mL (≈ 0.754 µM) | MIC50 (Streptococcus pneumoniae [9]): 1 µg/mL (≈ 3.02 µM) | MIC90 (Streptococcus pneumoniae [9]): 2 µg/mL (≈ 6.04 µM) | MIC (Staphylococcus aureus [21]): 0.25 µg/mL (≈ 0.754 µM) | MIC (Staphylococcus aureus [15]): 0.25 µg/mL (≈ 0.754 µM) | MIC (Staphylococcus aureus [22]): 8 µg/mL (≈ 24.1 µM) | MIC50 (Streptococcus pneumoniae [10]): 32 µg/mL (≈ 96.6 µM) | MIC90 (Streptococcus pneumoniae [10]): 64 µg/mL (≈ 193 µM) | MIC (Staphylococcus aureus [16]): 0.25 µg/mL (≈ 0.754 µM) | MIC (Staphylococcus aureus [23]): 0.5 µg/mL (≈ 1.51 µM) | MIC (Staphylococcus aureus [24]): 64 µg/mL (≈ 193 µM) | IC50 [25]: 1000 nM

CC[C@H]1OC(=O)[C@H](C)[C@@H](O[C@H]2C[C@@](C)(OC)[C@@H](O)[C@H](C)O2)[C@H](C)[C@@H](O[C@@H]2O[C@H](C)C[C@H](N(C)C)[C@H]2O)[C@](C)(O)C[C@@H](C)C(=O)[C@H](C)[C@@H](O)[C@]1(C)O [ERYTHROMYCIN]
MIC (Staphylococcus aureus [14]): 0.5 µg/mL (≈ 0.681 µM) | MIC (Staphylococcus aureus [15]): 0.5 µg/mL (≈ 0.681 µM) | MIC (Staphylococcus aureus [16]): 0.5 µg/mL (≈ 0.681 µM) | MIC (Staphylococcus aureus [17]): 0.5 µg/mL (≈ 0.681 µM)

NC[C@@H]1O[C@H](O[C@H]2[C@@H](O)[C@H](O[C@@H]3[C@@H](O)[C@H](N)C[C@H](N)[C@H]3O[C@H]3O[C@H](CN)[C@@H](O)[C@H](O)[C@H]3N)O[C@@H]2CO)[C@H](N)[C@@H](O)[C@@H]1O [FRAMYCETIN]
MIC (Staphylococcus aureus [14]): 2 µg/mL (≈ 3.25 µM) | MIC (Staphylococcus aureus [15]): 2 µg/mL (≈ 3.25 µM) | MIC (Staphylococcus aureus [16]): 4 µg/mL (≈ 6.51 µM) | MIC (Staphylococcus aureus [17]): 2 µg/mL (≈ 3.25 µM)

NC[C@H]1O[C@H](O[C@H]2[C@H](O)[C@@H](O[C@H]3O[C@H](CO)[C@@H](O)[C@H](N)[C@H]3O)[C@H](N)C[C@@H]2N)[C@H](O)[C@@H](O)[C@@H]1O [KANAMYCIN]
MIC (Staphylococcus aureus [14]): 2 µg/mL (≈ 4.13 µM) | MIC (Staphylococcus aureus [15]): 2 µg/mL (≈ 4.13 µM) | MIC (Staphylococcus aureus [16]): 4 µg/mL (≈ 8.26 µM) | MIC (Staphylococcus aureus [17]): 2 µg/mL (≈ 4.13 µM)
